In ChEMBL document CHEMBL1138354, “2-(2'-((dimethylamino)methyl)-4'-(fluoroalkoxy)-phenylthio)benzenamine derivatives as serotonin transporter imaging agents” (J Med Chem, 2007):

What was measured:
Bone [1] = test: Biodistribution in iv dosed rat bone after 30 mins; type: ADME, organism-based, Bone element; details: in vivo, 0.5 h
Method in brief: (§1)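 [18F]-labeled tracer was given to rats under isoflurane anesthesia: 0.2 ml sterile water with 1 mg/mL BSA and 10–100 μCi, into the femoral vein. Three rats per group. Animals were killed by cervical dislocation under anesthesia at the stated time. Organs were removed, weighed and counted. Uptake was calculated as percent dose against a 1% aliquot of the injected dose counted alongside.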

Nucleic Acid [2] = test: Ratio of drug level in hypothalamus to cerebellum in rat after 120 mins; type: ADME, tissue-based; details: in vivo, 2 h
Method in brief: (§2)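 Rats, 3 per group, given ¹⁸F tracer (10–100 μCi, 0.2 ml sterile water with 1 mg/mL BSA) into the femoral vein under isoflurane. Brain regions, including hypothalamus, striatum and cerebellum, dissected, weighed and counted. % dose/g calculated against a 1% diluted aliquot of the dose. Region/cerebellum ratio is region %dose/g divided by cerebellum %dose/g. SD of the ratio propagated from both means and SDs.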

Nucleic Acid [3] = test: Ratio of drug level in striatum to cerebellum in rat assessed as radioactivity after 30 mins; type: ADME, tissue-based; details: in vivo, 0.5 h
Method in brief: (§3)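 Groups of three normal rats under isoflurane received the [18F] tracer (10–100 μCi in 0.2 ml sterile water containing 1 mg/mL BSA) into the femoral vein. They were killed by cervical dislocation under anesthesia at the stated time. Cortex, striatum, hippocampus, hypothalamus and cerebellum were dissected, weighed and gamma-counted. %dose/g was set against a 100-fold diluted dose aliquot, and each region was divided by cerebellum.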

Kidney [4] = test: Biodistribution in iv dosed rat kidney after 240 mins; type: ADME, organism-based; details: in vivo, 4 h; method in brief: as §1
Liver [5] = test: Biodistribution in iv dosed rat liver after 2 mins; type: ADME, organism-based; details: in vivo; method in brief: as §1
Liver [6] = test: Biodistribution in iv dosed rat liver after 240 mins; type: ADME, organism-based; details: in vivo, 4 h; method in brief: as §1
Striatum [7] = test: Biodistribution in iv dosed rat striatum assessed as radioactivity after 60 mins; type: ADME, organism-based; details: in vivo, 1 h
Brain [8] = test: Biodistribution in iv dosed rat brain after 60 mins; type: ADME, organism-based; details: in vivo, 1 h; method in brief: as §1
Bone [9] = test: Biodistribution in iv dosed rat bone after 240 mins; type: ADME, organism-based, Bone element; details: in vivo, 4 h; method in brief: as §1
Nucleic Acid [10] = test: Ratio of drug level in hippocampus to cerebellum in rat assessed as radioactivity after 60 mins; type: ADME, tissue-based; details: in vivo, 1 h
Zone of skin [11] = test: Biodistribution in iv dosed rat skin after 2 mins; type: ADME, organism-based; details: in vivo
Muscle tissue [12] = test: Biodistribution in iv dosed rat muscle after 240 mins; type: ADME, organism-based; details: in vivo, 4 h; method in brief: as §1
Kidney [13] = test: Biodistribution in iv dosed rat kidney after 60 mins; type: ADME, organism-based; details: in vivo, 1 h; method in brief: as §1
Nucleic Acid [14] = test: Ratio of drug level in hippocampus to cerebellum in rat assessed as radioactivity after 120 mins; type: ADME, tissue-based; details: in vivo, 2 h; method in brief: as §3
Nucleic Acid [15] = test: Ratio of drug level in striatum to cerebellum in rat assessed as radioactivity after 60 mins; type: ADME, tissue-based; details: in vivo, 1 h
Blood [16] = test: Biodistribution in iv dosed rat blood after 30 mins; type: ADME, organism-based; details: in vivo, 0.5 h; method in brief: as §1
Spleen [17] = test: Biodistribution in iv dosed rat spleen after 240 mins; type: ADME, organism-based; details: in vivo, 4 h
Zone of skin [18] = test: Biodistribution in iv dosed rat skin after 60 mins; type: ADME, organism-based; details: in vivo, 1 h
Blood [19] = test: Biodistribution in iv dosed rat blood after 240 mins; type: ADME, organism-based; details: in vivo, 4 h; method in brief: as §1
Nucleic Acid [20] = test: Ratio of drug level in striatum to cerebellum in rat assessed as radioactivity after 240 mins; type: ADME, tissue-based; details: in vivo, 4 h
Nucleic Acid [21] = test: Ratio of drug level in hippocampus to cerebellum in rat assessed as radioactivity after 30 mins; type: ADME, tissue-based; details: in vivo, 0.5 h; method in brief: as §3
Nucleic Acid [22] = test: Ratio of drug level in cortex to cerebellum in rat assessed as radioactivity after 240 mins; type: ADME, tissue-based; details: in vivo, 4 h
Zone of skin [23] = test: Biodistribution in iv dosed rat skin after 120 mins; type: ADME, organism-based; details: in vivo, 2 h
Method in brief: (§4)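 Rats, 3 per group, under isoflurane. ¹⁸F tracer (10–100 μCi) in 0.2 ml sterile water with 1 mg/mL BSA injected into the femoral vein. Killed by cervical dislocation under anesthesia at the stated time. Organs removed, weighed and counted. % dose/organ calculated against counts of a 1% diluted aliquot of the injected dose.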

Bone [24] = test: Biodistribution in iv dosed rat bone after 120 mins; type: ADME, organism-based, Bone element; details: in vivo, 2 h; method in brief: as §1
Blood [25] = test: Biodistribution in iv dosed rat blood after 2 mins; type: ADME, organism-based; details: in vivo; method in brief: as §1
Nucleic Acid [26] = test: Ratio of drug level in hypothalamus to cerebellum in rat after 2 mins; type: ADME, tissue-based; details: in vivo
Nucleic Acid [27] = test: Ratio of drug level in hypothalamus to cerebellum in rat after 30 mins; type: ADME, tissue-based; details: in vivo, 0.5 h; method in brief: as §2
Nucleic Acid [28] = test: Ratio of drug level in hippocampus to cerebellum in rat assessed as radioactivity after 240 mins; type: ADME, tissue-based; details: in vivo, 4 h
Striatum [29] = test: Biodistribution in iv dosed rat striatum assessed as radioactivity after 240 mins; type: ADME, organism-based; details: in vivo, 4 h
Heart [30] = test: Biodistribution in iv dosed rat heart after 30 mins; type: ADME, organism-based; details: in vivo, 0.5 h; method in brief: as §1
Liver [31] = test: Biodistribution in iv dosed rat liver after 120 mins; type: ADME, organism-based; details: in vivo, 2 h; method in brief: as §1
Spleen [32] = test: Biodistribution in iv dosed rat spleen after 120 mins; type: ADME, organism-based; details: in vivo, 2 h; method in brief: as §4
Striatum [33] = test: Biodistribution in iv dosed rat striatum assessed as radioactivity after 30 mins; type: ADME, organism-based; details: in vivo, 0.5 h
Liver [34] = test: Biodistribution in iv dosed rat liver after 60 mins; type: ADME, organism-based; details: in vivo, 1 h; method in brief: as §1
Muscle tissue [35] = test: Biodistribution in iv dosed rat muscle after 2 mins; type: ADME, organism-based; details: in vivo; method in brief: as §1
Nucleic Acid [36] = test: Ratio of drug level in cortex to cerebellum in rat assessed as radioactivity after 30 mins; type: ADME, tissue-based; details: in vivo, 0.5 h; method in brief: as §3
Kidney [37] = test: Biodistribution in iv dosed rat kidney after 30 mins; type: ADME, organism-based; details: in vivo, 0.5 h; method in brief: as §1
Kidney [38] = test: Biodistribution in iv dosed rat kidney after 2 mins; type: ADME, organism-based; details: in vivo; method in brief: as §1
Brain [39] = test: Biodistribution in iv dosed rat brain after 120 mins; type: ADME, organism-based; details: in vivo, 2 h; method in brief: as §1
Nucleic Acid [40] = test: Ratio of drug level in hypothalamus to cerebellum in rat assessed as radioactivity after 60 mins; type: ADME, tissue-based; details: in vivo, 1 h
Brain [41] = test: Biodistribution in iv dosed rat brain after 30 mins; type: ADME, organism-based; details: in vivo, 0.5 h; method in brief: as §1
Brain [42] = test: Biodistribution in iv dosed rat brain after 240 mins; type: ADME, organism-based; details: in vivo, 4 h; method in brief: as §1
Liver [43] = test: Biodistribution in iv dosed rat liver after 30 mins; type: ADME, organism-based; details: in vivo, 0.5 h; method in brief: as §1
Lung [44] = test: Biodistribution in iv dosed rat lungs after 120 mins; type: ADME, organism-based; details: in vivo, 2 h; method in brief: as §1
Nucleic Acid [45] = test: Ratio of drug level in striatum to cerebellum in rat assessed as radioactivity after 120 mins; type: ADME, tissue-based; details: in vivo, 2 h; method in brief: as §3
Spleen [46] = test: Biodistribution in iv dosed rat spleen after 30 mins; type: ADME, organism-based; details: in vivo, 0.5 h; method in brief: as §4
Spleen [47] = test: Biodistribution in iv dosed rat spleen after 60 mins; type: ADME, organism-based; details: in vivo, 1 h
Nucleic Acid [48] = test: Ratio of drug level in hypothalamus to cerebellum in rat assessed as radioactivity after 240 mins; type: ADME, tissue-based; details: in vivo, 4 h
Zone of skin [49] = test: Biodistribution in iv dosed rat skin after 240 mins; type: ADME, organism-based; details: in vivo, 4 h
Zone of skin [50] = test: Biodistribution in iv dosed rat skin after 30 mins; type: ADME, organism-based; details: in vivo, 0.5 h; method in brief: as §4
Blood [51] = test: Biodistribution in iv dosed rat blood after 60 mins; type: ADME, organism-based; details: in vivo, 1 h; method in brief: as §1
Spleen [52] = test: Biodistribution in iv dosed rat spleen after 2 mins; type: ADME, organism-based; details: in vivo
Muscle tissue [53] = test: Biodistribution in iv dosed rat muscle after 30 mins; type: ADME, organism-based; details: in vivo, 0.5 h; method in brief: as §1
[54] = Partition coefficient, log P at pH 7.4; type: physicochemical; details: octanol/water
Bone [55] = test: Biodistribution in iv dosed rat bone after 2 mins; type: ADME, organism-based, Bone element; details: in vivo; method in brief: as §1
Lung [56] = test: Biodistribution in iv dosed rat lungs after 30 mins; type: ADME, organism-based; details: in vivo, 0.5 h; method in brief: as §1
Bone [57] = test: Biodistribution in iv dosed rat bone after 60 mins; type: ADME, organism-based, Bone element; details: in vivo, 1 h; method in brief: as §1
Heart [58] = test: Biodistribution in iv dosed rat heart after 2 mins; type: ADME, organism-based; details: in vivo; method in brief: as §1
Lung [59] = test: Biodistribution in iv dosed rat lungs after 240 mins; type: ADME, organism-based; details: in vivo, 4 h; method in brief: as §1
Striatum [60] = test: Biodistribution in iv dosed rat striatum assessed as radioactivity after 120 mins; type: ADME, organism-based; details: in vivo, 2 h
Nucleic Acid [61] = test: Ratio of drug level in cortex to cerebellum in rat assessed as radioactivity after 2 mins; type: ADME, tissue-based; details: in vivo
Muscle tissue [62] = test: Biodistribution in iv dosed rat muscle after 120 mins; type: ADME, organism-based; details: in vivo, 2 h; method in brief: as §1
Kidney [63] = test: Biodistribution in iv dosed rat kidney after 120 mins; type: ADME, organism-based; details: in vivo, 2 h; method in brief: as §1

Drug uptake (Bone [1]): 8.17 %ID | Ratio (Nucleic Acid [2]): 3.7 | Ratio (Nucleic Acid [3]): 1.86 | Drug uptake (Kidney [4]): 1.53 %ID | Drug uptake (Liver [5]): 11.1 %ID | Drug uptake (Liver [6]): 2.13 %ID | Drug uptake (Striatum [7]): 1.27 % ID/g | Drug uptake (Brain [8]): 1.92 %ID | Drug uptake (Bone [9]): 12.5 %ID | Ratio (Nucleic Acid [10]): 2.21 | Drug uptake (Zone of skin [11]): 5.3 %ID | Drug uptake (Muscle tissue [12]): 8.37 %ID | Drug uptake (Kidney [13]): 2.44 %ID | Ratio (Nucleic Acid [14]): 2.23 | Ratio (Nucleic Acid [15]): 2.76 | Drug uptake (Blood [16]): 5.7 %ID | Drug uptake (Spleen [17]): 0.39 %ID | Drug uptake (Zone of skin [18]): 7.86 %ID | Drug uptake (Blood [19]): 5.21 %ID | Ratio (Nucleic Acid [20]): 3.84 | Ratio (Nucleic Acid [21]): 1.63 | Ratio (Nucleic Acid [22]): 3.21 | Drug uptake (Zone of skin [23]): 7.07 %ID | Drug uptake (Bone [24]): 9.3 %ID | Drug uptake (Blood [25]): 4.67 %ID | Ratio (Nucleic Acid [26]): 0.95 | Ratio (Nucleic Acid [27]): 2.04 | Ratio (Nucleic Acid [28]): 2.99 | Drug uptake (Striatum [29]): 0.98 % ID/g | Drug uptake (Heart [30]): 0.23 %ID | Drug uptake (Liver [31]): 2.85 %ID | Drug uptake (Spleen [32]): 0.54 %ID | Drug uptake (Striatum [33]): 1.09 % ID/g | Drug uptake (Liver [34]): 3.45 %ID | Drug uptake (Muscle tissue [35]): 18.2 %ID | Ratio (Nucleic Acid [36]): 1.95 | Drug uptake (Kidney [37]): 2.85 %ID | Drug uptake (Kidney [38]): 5.33 %ID | Drug uptake (Brain [39]): 2.16 %ID | Ratio (Nucleic Acid [40]): 2.97 | Drug uptake (Brain [41]): 1.88 %ID | Drug uptake (Brain [42]): 1.57 %ID | Drug uptake (Liver [43]): 4.58 %ID | Drug uptake (Lung [44]): 2.98 %ID | Ratio (Nucleic Acid [45]): 2.84 | Drug uptake (Spleen [46]): 0.7 %ID | Drug uptake (Spleen [47]): 0.68 %ID | Ratio (Nucleic Acid [48]): 4.26 | Drug uptake (Zone of skin [49]): 6.79 %ID | Drug uptake (Zone of skin [50]): 7.06 %ID | Drug uptake (Blood [51]): 7.05 %ID | Drug uptake (Spleen [52]): 1.05 %ID | Drug uptake (Muscle tissue [53]): 15.9 %ID | logD [54]: 2.52 | Drug uptake (Bone [55]): 9.88 %ID | Drug uptake (Lung [56]): 4.63 %ID | Drug uptake (Bone [57]): 8.53 %ID | Drug uptake (Heart [58]): 1.38 %ID | Drug uptake (Lung [59]): 2.1 %ID | Drug uptake (Striatum [60]): 1.37 % ID/g | Ratio (Nucleic Acid [61]): 1.45 | Drug uptake (Muscle tissue [62]): 10.2 %ID | Drug uptake (Kidney [63]): 2 %ID
Structure (SMILES): CN(C)Cc1cc(OCC[18F])ccc1Sc1ccc(Br)cc1N
